# Reference: ChEMBL document CHEMBL3817762, “Monoacidic Inhibitors of the Kelch-like ECH-Associated Protein 1: Nuclear Factor Erythroid 2-Related Factor 2 (KEAP1:NRF2) Protein-Protein Interaction with High Cell Potency Identified by Fragment-Based Discovery” (J Med Chem, 2016)
# Tests used:
# Format in all cases: ADME, organism-based
# [1] = Drug level in Han Wistar rat blood at 10 umol/kg, iv dosed up to 6 hrs infusions by LC-MS/MS analysis; details: whole blood, read-out: Drug uptake
# Procedure, shortened: (§1)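 Han Wistar rats (250-300 g, n=8/group) received the compound by IV infusion over 6 h at 10, 35 or 50 µmol/kg. Blood concentration was taken as the steady-state level over the 6 h infusion period.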
# [2] = Drug level in Han Wistar rat blood at 50 umol/kg, iv dosed up to 6 hrs infusions by LC-MS/MS analysis; details: whole blood, read-out: Drug uptake; procedure, shortened: as §1
# [3] = Drug level in Han Wistar rat blood at 35 umol/kg, iv dosed up to 6 hrs infusions by LC-MS/MS analysis; details: whole blood, read-out: Drug uptake; procedure, shortened: as §1
# [4] = Systemic oral bioavailability in Han Wistar rat at 2 mg/kg after 24 hrs by LC-MS/MS analysis; details: in vivo
# Procedure, shortened: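 Han Wistar rats (n=3) were dosed IV and PO in a crossover design with a two-day washout. Blood was sampled over 24 h and analysed by LC/MS/MS.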
smiles,measurement,setting,value
COc1cc([C@@H](CC(=O)O)c2ccc(C)c(CN3C[C@@H](C)Oc4ccccc4S3(=O)=O)c2)cc2nnn(C)c12,concentration at 6 h,[1],407 nM
same,concentration at 6 h,[2],1440 nM
same,concentration at 6 h,[3],946 nM
same,bioavailability,[4],7%
